Results as given in article PMC3206492 (Journal of the American Chemical Society, 2011).

System: PBP1b
Assay: In vitro PBP1b transglycosylase assay
Type: biochemical, Escherichia coli
Settings: peptide up to 200 μM
Outline: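 E. coli PBP1b glycan polymerization with heptaprenyl lipid II substrate at 4 μM, run with and without test peptide. Peptidoglycan formation was monitored, and IC50 is the peptide concentration giving half-maximal inhibition of PBP1b activity.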

lactocin S
inhibition of lipid II polymerization at concentrations up to 200 μM: did not demonstrate any inhibitory activity

sublancin
inhibition of lipid II polymerization at concentrations up to 200 μM: did not inhibit

epilancin 15X
inhibition of lipid II polymerization at concentrations up to 200 μM: did not demonstrate any inhibitory activity
